Shown are actives, neighbours in structure and some others; about 4.2% of the full set was active somewhere.
CHOP inh = inhibitors of CHOP promoter induction, primary screen, cell-based, unfolded protein response, luciferase reporter. CHO-K1 CHOP-promoter luciferase, tunicamycin-induced, 15-18 h. inhibition, % at 10 µM. 220,000 tested, 3.8% active;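 active = compounds that reduced the stress-induced luciferase reporter signal by more than about 70% of percent inhibition, limit read from the data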;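 note: 0% = tunicamycin plus vehicle and 100% = wells without tunicamycin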
UPR CHOP act = activators of apoptotic CHOP UPR arm, primary screen, cell-based, CHO-CHOP luciferase reporter, luminescence, uHTS; UPR activation; percent of tunicamycin response over DMSO baseline; AID 449763, 2010; 330,000 tested, 0.34% active; activation, % at 10 µM;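 active = at 10 µM dose, activation of 40% or more, normalized to positive control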;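 note: 100% = tunicamycin at 10 µg/mL and 0% = DMSO alone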
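System: CHO-CHOP luciferase reporter cell line; amount: 500 cells/well; buffer or medium: F12 medium containing 10% fetal bovine serum; incubation: 6 h compound exposure at 37 °C after overnight seeding; measured by: luciferase luminescence after 10 min with Steady-Glo reagent; evaluation: % reporter activation, DMSO baseline versus tunicamycin full activation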
ANO1 block = TMEM16A chloride channel inhibitors, primary screen, cell-based, HTS; Anoctamin-1 (Mus musculus), Q8BHY3; HEK293 TMEM16A/YFP iodide influx fluorescence, ionomycin; normalized B-score (activity score, 25-100; higher = stronger inhibition) at 10 µM; 310,000 tested, 1.2% active;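 active = ratio plate-corrected score three or more library SD toward inhibition, starting fluorescence score within five deviations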;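 note: score derived from kinetic fluorescence span divided by baseline fluorescence per well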
Target sequence (Q8BHY3 whole entry, looked up): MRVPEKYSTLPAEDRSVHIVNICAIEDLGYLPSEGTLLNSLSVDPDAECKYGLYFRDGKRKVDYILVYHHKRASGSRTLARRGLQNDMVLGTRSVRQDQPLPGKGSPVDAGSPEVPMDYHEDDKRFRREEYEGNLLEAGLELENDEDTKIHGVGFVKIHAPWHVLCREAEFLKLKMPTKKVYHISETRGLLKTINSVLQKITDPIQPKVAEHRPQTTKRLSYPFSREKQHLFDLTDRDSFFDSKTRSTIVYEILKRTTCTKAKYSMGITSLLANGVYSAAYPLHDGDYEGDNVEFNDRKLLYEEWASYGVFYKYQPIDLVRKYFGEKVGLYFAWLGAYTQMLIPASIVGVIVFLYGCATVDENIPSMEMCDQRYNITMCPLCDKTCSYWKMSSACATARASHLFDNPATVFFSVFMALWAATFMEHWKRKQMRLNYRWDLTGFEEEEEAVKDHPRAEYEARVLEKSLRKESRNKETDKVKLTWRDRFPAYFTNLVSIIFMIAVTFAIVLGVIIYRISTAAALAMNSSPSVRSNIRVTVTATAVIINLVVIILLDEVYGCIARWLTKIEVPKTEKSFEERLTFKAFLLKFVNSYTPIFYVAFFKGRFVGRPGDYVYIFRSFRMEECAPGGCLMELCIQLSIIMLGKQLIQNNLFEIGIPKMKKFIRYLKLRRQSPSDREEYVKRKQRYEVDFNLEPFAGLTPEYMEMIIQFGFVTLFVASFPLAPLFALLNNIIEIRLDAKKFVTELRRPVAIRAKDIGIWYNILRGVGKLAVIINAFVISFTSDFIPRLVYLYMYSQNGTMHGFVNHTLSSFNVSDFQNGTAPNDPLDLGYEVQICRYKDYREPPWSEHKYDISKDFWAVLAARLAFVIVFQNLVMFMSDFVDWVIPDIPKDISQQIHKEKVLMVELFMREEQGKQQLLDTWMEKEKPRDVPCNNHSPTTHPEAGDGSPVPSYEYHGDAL
ANO1 activ = TMEM16A chloride channel activators or potentiators, primary screen, cell-based, HTS. Anoctamin-1 (Mus musculus), Q8BHY3. HEK293 TMEM16A/YFP-H148Q/I152L, iodide quench fluorescence; stronger effect = lower value. B-score at 10 µM. 340,000 tested, 0.3% active;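 active = fluorescence-ratio B-score plate-corrected deviation score at least 3 library SD below zero, with starting fluorescence score within 5 deviations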;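 note: channel opened by trigger with iodide after compound preincubation; score built on the fluorescence ratio of max minus min over baseline; more negative score means more quench and so TMEM16A activation or potentiation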
Lipid droplet = inhibitors of hepatocyte lipid droplet formation, primary screen, imaging, high-throughput imaging, BODIPY stain | AML12 mouse hepatocytes, oleate lipid droplets | inhibition, % at 6.5 µM | 240,000 tested, 0.4% active;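 active = lipid droplet intensity inhibited by at least 50%, with more than 500 cells counted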
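System: AML12 hepatocytes (mouse). Probe or stimulus: oleic acid at 100 µM to induce lipid droplet formation. Times: overnight treatment with compound plus oleate. Detection: Image-based BODIPY and DAPI two-channel analysis. Evaluation: percent inhibition of filter-corrected integrated lipid droplet intensity per well.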
UPR XBP1 act = activators of adaptive XBP1 UPR arm, primary screen, cell-based, CHO-XBP1 luciferase reporter, luminescence, uHTS | AID 463104, 2010 | activation, % at 20 µM | IRE1-XBP1 UPR activation; percent of tunicamycin response, DMSO as zero | 330,000 tested, 0.33% active;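 active = versus positive control, 20 µM dose yields 30% or more activation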;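 note: 100% = tunicamycin at 10 µg/mL and 0% = DMSO only wells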
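Material: IRE1-XBP1 luciferase reporter CHO line / Quantity: one thousand reporter cells per well / Buffer or medium: F12 with 10% serum / Compound: 20 µM single concentration, DMSO 1% / Times: 6 h treatment, 37 °C / Detection: Steady-Glo luciferase glow luminescence, 10 min after reagent addition / Benchmarks: tunicamycin high, DMSO low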
TMEM16A reconf = TMEM16A chloride channel inhibitors, confirmation, cell-based, re-confirmation | 2,300 tested, 39% active | HEK293 TMEM16A/YFP-H148Q, iodide quench fluorescence; ionomycin added to raise cell calcium | AID 652189, 2013 | inhibition, % at 10 µM | shares compounds with ANO1 block;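 active = mean duplicate percent inhibition, scaled so buffer wells are 0 and the reference blocker 100, over three buffer SD above buffer mean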
HEK293 Ca mobil = calcium mobilization in TMEM16A/YFP HEK293 cells, confirmation, counter-screen for TMEM16A inhibitor project; shares compounds with ANO1 block; Fluo4 calcium mobilization; calcium response (% of ionomycin), % at 10 µM; 2,300 tested, 2% active;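 active = duplicate-averaged calcium signal over 20% of the ionomycin maximum, relative to buffer baseline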;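 note: each well's signal is peak minus trough fluorescence divided by its pre-addition baseline; 0% = buffer wells and 100% = ionomycin wells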
YFP-HEK293 quench = iodide YFP quench changes in parental YFP-HEK293, counter-screen for TMEM16A inhibitor project, cell-based; shares compounds with ANO1 block; 2,300 tested, under 10 active; ionomycin; YFP ratio F(max-min)/F0 at 10 µM;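 active = yellow fluorescent protein signal ratio exceeding the buffer control mean by over 5 SD of those controls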;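 note: ratio is mean of duplicate wells from kinetic YFP trace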
ClC-1 inh = ClC-1 chloride channel inhibition, selectivity assay for TMEM16A inhibitor project, cell-based, voltage-dependent ClC-1; shares compounds with ANO1 block; CHO ClC-1-YFP, iodide influx fluorescence quench; iodide control reads 0, buffer control 100; ratio percent, % at 10 µM; 2,300 tested, under 10 active;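 active = duplicate-mean ratio percent above the mean of iodide-only control wells, which defines zero, plus 5 of their SD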;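 note: higher percent means stronger block of ClC-1 iodide influx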
Numbers without * were called inactive; i = inactive; . = no result given.

SMILES	CHOP inh	UPR CHOP act	ANO1 block	ANO1 activ	Lipid droplet	UPR XBP1 act	TMEM16A reconf	HEK293 Ca mobil	YFP-HEK293 quench	ClC-1 inh
Fc1cccc(Cl)c1-c1nnc2ccc3ccccc3n12	12.4	2.2	25*	i	17.6	4.1	i	i	-0.898	-10.0
CCCn1c(N)c(C(=S)NC(=O)C2CC2)c(=O)n(C)c1=O	-21.3	.	.	i	-4.6	.	.	.	.	.
O=C(CSC1CC(=O)N(CC(c2ccccc2)c2ccccc2)C1=O)Nc1ccc(Cl)cc1 (stereo not given)	52.7	.	25*	i	.	.	i	i	-1.08	-2.5
O=C(CSc1nc2ccccc2c(=O)[nH]1)N1CCOCC1	-18.0	-0.3	i	i	-0.5	0.0	i	i	-1.26	-5.5
Cc1ccccc1Nc1nc(NCc2ccco2)c2ccccc2n1	18.8	5.2	25*	i	-0.3	20.2	32.0%*	i	-1.17	-7.0
OC[C@H]1O[C@@H](n2cnc3c(NC4CCCC4)ncnc32)C(O)[C@H]1O (stereo not given in full)	-21.0	.	.	.	.	.	.	.	.	.
COc1ccc2nc(SC(C)C(=O)NCC(=O)Nc3ccc(F)c(F)c3F)[nH]c2c1 (stereo not given)	.	1.5	.	i	.	3.1	.	.	.	.
COc1ccccc1N1CCN(Cc2ccco2)CC1	0.8	2.2	25*	i	.	-0.7	i	i	-1.01	-3.5
CCn1c(SCC(=O)NC2CC2)nnc1-c1ccc(F)cc1	.	-0.5	i	i	3.2	-4.2	.	.	.	.
c1ccc(C[n+]2cccc3c4ccccc4ccc32)cc1	-9.6	-0.9	25*	i	.	0.9	i	i	-1.1	-2.0
CN1/C(=C\C(=O)c2ccco2)C(C)(C)c2ccccc21	24.7	14.8	i	i	.	-0.6	26.5%*	i	-0.68	-2.0
COc1ccc(OC)c(NC(=O)CSc2ccc3ccccc3c2)c1	-10.1	1.1	100*	i	.	0.4	i	i	-1.06	-13.0
CN1/C(=C\C(=O)c2cncc(Br)c2)C(C)(C)c2ccccc21	48.9	4.7	i	i	-56.1	1.4	22.0%*	i	-0.722	-8.5
O=C(CSc1ccc2ccccc2c1)Nc1ccncc1	24.5	-0.1	100*	i	-1.7	0.9	17.5%*	i	-0.842	-10.5
CCC(=O)N(CC)C1=C(O)c2ccccc2C(=O)C1=O	16.4	0.8	25*	i	.	0.6	25.5%*	i	-0.782	-10.5
CCc1nc2sc3c(c2c(=O)o1)CCCC3	26.5	-0.9	i	i	-8.8	-3.0	.	.	.	.
CCOC(=O)c1c(NC(=O)CSc2nnc(N)s2)sc(C)c1-c1ccc(C)cc1	58.3	0.1	25*	i	4.4	-0.3	i	i	-1.15	-13.0
CC(NC(=S)NC1CCCCC1)c1ccc(C(C)(C)C)cc1 (stereo not given)	.	4.5	25*	i	-15.6	-3.3	i	i	-0.777	2.5
CCOc1cc(CNCCO)cc(Br)c1OCc1ccccc1Cl	85.4*	-1.3	25*	i	.	5.6	i	i	-1.16	-18.0
CCc1cccc(C)c1NC(=O)COC(=O)CSCc1ccccc1	.	-0.7	.	i	.	-1.2	.	.	.	.
Cc1cccc(NC(=O)CSc2nnc(CNC(=O)c3ccco3)n2C)c1C	.	0.9	i	i	.	-0.6	.	.	.	.
CCc1ccc(CN(C)C(=O)c2cc(COc3cccc4cnccc34)on2)cc1	.	7.1	100*	i	-21.9	-3.1	22.0%*	i	-1.26	-22.0
CC(=O)Nc1ccc(OCC(=O)Nc2ccc(Cl)c(S(=O)(=O)N3CCOCC3)c2)cc1	.	1.1	.	.	.	-5.7	.	.	.	.
CN(C)CCCn1c2c(c(SCC(=O)Nc3ccc4c(c3)OCCO4)nc1=O)CCC2	.	-1.9	i	i	.	-5.5	.	.	.	.
CC[C@@H](C)[C@H]1O[C@]2(CC[C@@H]1C)C[C@@H]1C[C@@H](C/C=C(\C)[C@@H](O[C@H]3C[C@H](OC)[C@@H](O[C@H]4C[C@H](OC)[C@@H](O)[C@H](C)O4)[C@H](C)O3)[C@@H](C)/C=C/C=C3\CO[C@@H]4[C@H](O)C(C)=C[C@@H](C(=O)O1)[C@]34O)O2	3.5	.	.	.	.	.	.	.	.	.
SMILES	CHOP inh	UPR CHOP act	ANO1 block	ANO1 activ	Lipid droplet	UPR XBP1 act	TMEM16A reconf	HEK293 Ca mobil	YFP-HEK293 quench	ClC-1 inh
CNC(=O)Nc1cccc(-c2cc(-c3c(Cl)cccc3Cl)no2)c1	14.3	-0.8	100*	i	36.3	0.8	26.5%*	i	-0.835	-3.5
O=[N+]([O-])c1cc(Cl)cc(/C=N/NC(=S)Nc2ccc(S(=O)(=O)N3CCOCC3)cc2)c1O	25.8	-1.2	25*	i	9.5	0.5	70.0%*	i	-0.733	4.0
O=C(c1nc2ccccn2c1CNCCCn1cccn1)N1CCCC1	8.8	1.3	i	i	-4.5	3.4	.	.	.	.
Fc1ccc(NC(=S)Nc2ccccc2OC(F)F)cc1Cl	8.1	-2.9	100*	i	-41.6	-0.6	63.0%*	i	-1.43	-29.5
CCOC(=O)C(=O)Nc1ccc(S(=O)(=O)Nc2ncccn2)cc1	14.5	0.5	25*	i	-5.7	1.1	i	i	-1.14	2.5
CCOC(=O)Cn1nc(-c2ccc(Cl)cc2)cc1N	8.9	5.4	100*	i	1.4	-0.9	i	i	-1.43	-9.0
COc1ccccc1NC(=O)c1cc2cc(Br)ccc2cc1O	87.8*	.	100*	i	14.0	.	76.0%*	i	-0.892	-15.0

Screening data as filed in PubChem BioAssay.
